Results published in ChEMBL document CHEMBL3232760 (Bioorg Med Chem, 2014).
Calls of active or inactive are those of the source. The calls are words filed in the database; no cut-off is given here.

Legend:
Format in all cases: cell-based
[1] = target: T1, Estrogen receptor beta (Homo sapiens, UniProt Q92731); assay: Agonist activity at human Gal4-fused ER-beta expressed in HEK293 cells at 10 uM by luciferase reporter gene assay relative to 17beta-estradiol
Outline: (§1)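 Agonist mode: HEK293 cells in phenol-red-free DMEM with 5% FBS, 37 °C, 5% CO2, calcium phosphate cotransfected with GAL4-responsive MH100(UAS)x4-tk-LUC reporter, ER receptor fragment plasmid and beta-galactosidase plasmid. Compound added 8 h post-transfection, cells harvested 16–20 h later. Luciferase normalized to beta-galactosidase, triplicate means.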

[2] = target: T2, Estrogen receptor (Homo sapiens) (UniProt P03372); assay: Agonist activity at human Gal4-fused ER-alpha expressed in HEK293 cells at 10 uM by luciferase reporter gene assay relative to 17beta-estradiol; outline: as §1
T2 sequence (whole entry): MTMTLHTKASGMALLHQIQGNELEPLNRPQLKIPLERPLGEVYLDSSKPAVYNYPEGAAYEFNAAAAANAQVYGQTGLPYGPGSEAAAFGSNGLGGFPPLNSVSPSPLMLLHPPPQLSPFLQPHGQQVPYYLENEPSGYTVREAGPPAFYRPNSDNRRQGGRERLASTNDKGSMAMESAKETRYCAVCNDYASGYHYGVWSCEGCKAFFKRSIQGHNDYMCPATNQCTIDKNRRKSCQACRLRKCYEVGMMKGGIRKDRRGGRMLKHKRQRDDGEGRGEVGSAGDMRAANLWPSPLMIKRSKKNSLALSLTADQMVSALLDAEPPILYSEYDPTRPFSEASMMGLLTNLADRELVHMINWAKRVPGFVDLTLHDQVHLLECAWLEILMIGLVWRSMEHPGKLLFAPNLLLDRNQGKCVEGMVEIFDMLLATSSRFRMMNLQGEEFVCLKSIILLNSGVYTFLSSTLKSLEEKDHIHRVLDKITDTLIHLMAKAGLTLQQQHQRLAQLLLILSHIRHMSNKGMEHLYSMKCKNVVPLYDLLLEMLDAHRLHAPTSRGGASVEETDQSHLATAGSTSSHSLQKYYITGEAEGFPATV

[3] = target: T3, Steryl-sulfatase (Homo sapiens, UniProt P08842); assay: Inhibition of steroid sulfatase in human MCF7 cells assessed as conversion of [3H]E1S to [3H]E1 and [3H]E2 after 5 hrs by liquid scintillation counting
T3 sequence (P08842 whole entry): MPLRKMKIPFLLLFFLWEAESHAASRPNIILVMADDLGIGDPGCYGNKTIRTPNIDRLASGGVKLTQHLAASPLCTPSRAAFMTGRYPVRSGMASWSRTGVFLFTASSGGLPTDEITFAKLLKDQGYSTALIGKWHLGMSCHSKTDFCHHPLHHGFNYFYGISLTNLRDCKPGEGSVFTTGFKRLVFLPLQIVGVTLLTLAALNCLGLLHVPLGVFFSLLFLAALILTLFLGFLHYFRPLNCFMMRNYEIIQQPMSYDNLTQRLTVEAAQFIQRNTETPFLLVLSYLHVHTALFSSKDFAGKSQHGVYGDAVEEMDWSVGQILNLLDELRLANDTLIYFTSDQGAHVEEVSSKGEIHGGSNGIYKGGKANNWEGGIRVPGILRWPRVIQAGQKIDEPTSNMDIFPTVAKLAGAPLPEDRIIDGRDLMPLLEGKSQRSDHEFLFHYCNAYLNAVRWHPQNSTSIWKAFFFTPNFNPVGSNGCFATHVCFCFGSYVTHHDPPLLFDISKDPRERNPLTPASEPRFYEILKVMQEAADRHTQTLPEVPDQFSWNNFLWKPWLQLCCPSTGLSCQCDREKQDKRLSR
Outline: (§2)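 MCF-7 homogenate (freeze–thaw five times, diluted in Tris–EDTA, centrifuged 15,000g 4 °C 15 min, supernatant adjusted to 0.2 mg/mL protein by Bradford) incubated with [3H]E1S (final 10 nM) and inhibitor at 37 °C for 5 h. Toluene extraction of [3H]E1 plus [3H]E2, liquid scintillation counting; 1 uM STX64 defined 100%; triplicate.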

[4] = target: T4, Steryl-sulfatase (Homo sapiens) (UniProt P08842); assay: Inhibition of steroid sulfatase in human MCF7 cells assessed as conversion of [3H]E1S to [3H]E1 and [3H]E2 at 0.1 uM after 5 hrs by liquid scintillation counting; outline: as §2
T4 sequence (whole entry): T3 sequence (P08842 whole entry)

[5] = target: T4, Steryl-sulfatase (Homo sapiens); assay: Inhibition of steroid sulfatase in human MCF7 cells assessed as conversion of [3H]E1S to [3H]E1 and [3H]E2 at 1 uM after 5 hrs by liquid scintillation counting; outline: as §2
[6] = target: T1, Estrogen receptor beta; assay: Antagonist activity at human Gal4-fused ER-beta expressed in HEK293 cells assessed as inhibition of 17beta-estradiol-induced effect at 3 uM by luciferase reporter gene assay
Outline: (§3)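 Antagonist mode in transfected HEK293 GAL4-ER luciferase system, with cells co-treated with 0.3 nM 17beta-estradiol. Compound added 8 h post-transfection, 16–20 h treatment, luciferase normalized to beta-galactosidase, triplicate means.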

[7] = target: T2, Estrogen receptor (Homo sapiens); assay: Antagonist activity at human Gal4-fused ER-alpha expressed in HEK293 cells assessed as inhibition of 17beta-estradiol-induced effect at 3 uM by luciferase reporter gene assay; outline: as §3
[8] = target: T1, Estrogen receptor beta; assay: Antagonist activity at human Gal4-fused ER-beta expressed in HEK293 cells assessed as inhibition of 17beta-estradiol-induced effect by luciferase reporter gene assay
Outline: (§4)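 With 0.3 nM 17beta-estradiol present, HEK293 cells calcium phosphate cotransfected with GAL4-responsive luciferase reporter, ER plasmid and beta-galactosidase were treated 8 h post-transfection for 16–20 h. Normalized luciferase, triplicate means; antagonism expressed as IC50 (nM).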

[9] = target: T5, Estrogen receptor (Homo sapiens, UniProt P03372); assay: Antagonist activity at human Gal4-fused ER-alpha expressed in HEK293 cells assessed as inhibition of 17beta-estradiol-induced effect by luciferase reporter gene assay; outline: as §4
T5 sequence (P03372 whole entry): T2 sequence (whole entry)

[10] = target: T5, Estrogen receptor; assay: Agonist activity at human Gal4-fused ER-alpha expressed in HEK293 cells by luciferase reporter gene assay
Outline: (§5)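 GAL4-ER fusion reporter in HEK293 (phenol-red-free DMEM, 5% FBS), calcium phosphate transfection with MH100(UAS)x4-tk-LUC and beta-galactosidase control; compounds given 8 h after transfection, harvest at 16–20 h. Luciferase/beta-galactosidase ratio, triplicate means; agonism expressed as EC50 (nM).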

[11] = target: T1, Estrogen receptor beta; assay: Agonist activity at human Gal4-fused ER-beta expressed in HEK293 cells by luciferase reporter gene assay; outline: as §5
[12] = target: T1, Estrogen receptor beta; assay: Antagonist activity at human Gal4-fused ER-beta expressed in HEK293 cells assessed as inhibition of 17beta-estradiol-induced effect at 1 uM by luciferase reporter gene assay; outline: as §3

T1 sequence (Q92731 whole entry, the tested form may be a part): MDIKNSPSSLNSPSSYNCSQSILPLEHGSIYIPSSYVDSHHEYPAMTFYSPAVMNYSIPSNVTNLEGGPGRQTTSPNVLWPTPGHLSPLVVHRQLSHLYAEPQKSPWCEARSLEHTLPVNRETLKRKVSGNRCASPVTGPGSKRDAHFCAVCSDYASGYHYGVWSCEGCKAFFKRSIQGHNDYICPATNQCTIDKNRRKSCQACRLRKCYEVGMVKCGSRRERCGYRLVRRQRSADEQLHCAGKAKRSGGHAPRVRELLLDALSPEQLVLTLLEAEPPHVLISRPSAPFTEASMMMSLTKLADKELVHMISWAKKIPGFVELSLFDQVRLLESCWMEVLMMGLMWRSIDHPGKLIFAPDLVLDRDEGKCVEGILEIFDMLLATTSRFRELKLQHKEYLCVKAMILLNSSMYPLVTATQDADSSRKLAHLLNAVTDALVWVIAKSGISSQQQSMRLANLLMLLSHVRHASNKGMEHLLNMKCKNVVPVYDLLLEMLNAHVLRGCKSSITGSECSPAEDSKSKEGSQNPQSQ

| SMILES | Activity [1] | Activity [2] | inhibition [4] [%] | inhibition [5] [%] | inhibition [6] | inhibition [7] | further results |
| --- | --- | --- | --- | --- | --- | --- | --- |
| CC[Si](CC)(c1ccc(OS(N)(=O)=O)c(C)c1)c1ccc(OS(N)(=O)=O)c(C)c1 | inactive | inactive | 22.6 | 82.6 | 47.2% | 94.8% | IC50 [3]: 170 nM |
| CC(C)(c1ccc(OS(N)(=O)=O)cc1)c1ccc(OS(N)(=O)=O)cc1 | inactive | 9.5% | < 10 | < 10 | 7.79% | 6.63% | – |
| CN(C)S(=O)(=O)Oc1ccc([Si](C)(C)c2ccc(OS(=O)(=O)N(C)C)cc2)cc1 | – | – | < 10 | < 10 | – | – | – |
| Oc1ccc(Sc2ccc(O)cc2)cc1 | – | 37.8% | – | – | – | – | IC50 ([8]; hek293): Not Active |
| CC[Si](CC)(c1ccc(OS(N)(=O)=O)cc1)c1ccc(OS(N)(=O)=O)cc1 | 1.1% | inactive | 62 | 96.4 | 62.8% | 100% | – |
| C[Si](C)(c1ccc(OS(N)(=O)=O)cc1)c1ccc(OS(N)(=O)=O)cc1 | 16.7% | 10.8% | 35.8 | 81.9 | inactive | inactive | – |
| CCC[Si](CCC)(c1ccc(OS(N)(=O)=O)c(C)c1)c1ccc(OS(N)(=O)=O)c(C)c1 | – | – | < 10 | 18.7 | 18% | 87.1% | – |
| CC[Si](CC)(c1ccc(O)c(C)c1)c1ccc(O)c(C)c1 | – | – | – | – | 53.5% | – | IC50 [9]: 29.7 nM |
| CCCC(CCC)(c1ccc(O)c(C)c1)c1ccc(O)c(C)c1 | 6.1% | – | – | – | – | – | EC50 [10]: Not Active |
| CCC(CC)(c1ccc(O)c(C)c1)c1ccc(O)c(C)c1 | – | – | – | – | – | – | IC50 [9]: 3.53 nM; EC50 [11]: Not Active; EC50 [10]: Not Active |
| CCC[Si](CCC)(c1ccc(O)c(C)c1)c1ccc(O)c(C)c1 | 4.9% | 5.6% | – | – | – | – | IC50 [9]: 26.2 nM; IC50 ([8]; read-out: IC50): 804 nM |
| CC(C)(c1ccc(O)cc1)c1ccc(O)cc1 [BISPHENOL A] | – | 28.7% | – | – | – | 36.1% | IC50 ([8]; hek293): Not Active |
| CC[Si](CC)(c1ccc(O)cc1)c1ccc(O)cc1 | 11.9% | 7.1% | – | – | – | – | IC50 [9]: 115 nM; inhibition [12]: 53% |
| CCCC[Si](CCCC)(c1ccc(OS(N)(=O)=O)c(C)c1)c1ccc(OS(N)(=O)=O)c(C)c1 | – | – | < 10 | 16.4 | inactive | 16.4% | – |
| NS(=O)(=O)Oc1ccc(Cc2ccc(OS(N)(=O)=O)cc2)cc1 | – | – | < 10 | 50.1 | 2.25% | – | IC50 [3]: 1020 nM; EC50 [10]: Active |
| CCCCC(CCCC)(c1ccc(OS(N)(=O)=O)c(C)c1)c1ccc(OS(N)(=O)=O)c(C)c1 | – | – | 10.3 | 28 | inactive | 42.5% | – |
| NS(=O)(=O)Oc1ccc2c3c(c(=O)oc2c1)CCCCC3 | – | – | – | 100 | – | – | – |
| CCCC(CCC)(c1ccc(OS(N)(=O)=O)c(C)c1)c1ccc(OS(N)(=O)=O)c(C)c1 | – | – | < 10 | 21.1 | 43.9% | 54.9% | – |
| Oc1ccc(Cc2ccc(O)cc2)cc1 | – | – | – | – | – | 22.6% | IC50 ([8]; hek293): Not Active |
| CCC(CC)(c1ccc(OS(N)(=O)=O)c(C)c1)c1ccc(OS(N)(=O)=O)c(C)c1 | inactive | inactive | < 10 | 25.4 | 49.3% | 36.7% | – |
| CCC(CC)(c1ccc(O)cc1)c1ccc(O)cc1 | 9.3% | – | – | – | – | – | IC50 [9]: 118 nM; EC50 [10]: Not Active |
| C[Si](C)(c1ccc(O)cc1)c1ccc(OS(N)(=O)=O)cc1 | – | – | 25.2 | 76.4 | – | – | – |
| CCC(CC)(c1ccc(OS(N)(=O)=O)cc1)c1ccc(OS(N)(=O)=O)cc1 | inactive | inactive | 11 | 29.9 | 49.3% | 53.2% | – |
| CCCCC(CCCC)(c1ccc(O)c(C)c1)c1ccc(O)c(C)c1 | – | – | – | – | – | – | EC50 [11]: Not Active; EC50 [10]: Not Active |
| C[Si](C)(c1ccc(O)cc1)c1ccc(O)cc1 | – | 25.3% | < 10 | < 10 | – | 50.9% | IC50 ([8]; hek293): Not Active |
| NS(=O)(=O)Oc1ccc(Sc2ccc(OS(N)(=O)=O)cc2)cc1 | 82.8% | – | 57.1 | 89.7 | inactive | – | IC50 [3]: 88 nM; EC50 [10]: Active |
